Screening data deposited in PubChem BioAssay by Johns Hopkins Ion Channel Center.
TRPC4 potent: positive allosteric modulators of TRPC4, primary screen, cell-based, mouse TRPC4beta, HEK293 mu-opioid, Fluo-4 calcium. Short transient receptor potential channel 4 (Mus musculus), Q9QUQ5. DAMGO EC20, Fluo-4 Ca2+ flux; active compounds read high. B-score at 10 µM. 310,000 tested, 0.42% active;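 active means B-score of calcium response area above 5 SD of library B-scores, with initial fluorescence ratio within 5 SD of library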;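 further: B-score of integrated fluorescence ratio over time as area under calcium response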
TRPC4 act: activators of mouse TRPC4 channel, primary screen, Fluo4 calcium, HEK293 TRPC4beta/mu-opioid cells. Short transient receptor potential channel 4 (Mus musculus), Q9QUQ5. Fluo4 calcium fluorescence; active compounds read high. B-score at 10 µM. 310,000 tested, 0.49% active;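 active means B-score above 5 SD of library B-scores, and initial fluorescence ratio not above library mean plus 5 SD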;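 further: positive B-score marks a calcium rise read as TRPC4 activation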
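Material: HEK293 stable line with TRPC4beta plus mu-opioid receptor; technique: Fluo4 calcium-sensitive dye fluorescence, kinetic, 1 Hz baseline; timing: Fluo4 dye loading 45 min at room temperature, 110 s recording; controls: assay buffer as low control, maximal DAMGO as high control; read-out: integrated baseline-normalised fluorescence ratio, converted to per-well B score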
TRPC6 act: mouse TRPC6 channel activators, primary screen, cell-based, HEK293, membrane potential dye; Short transient receptor potential channel 6 (Mus musculus), Q61143; HEK293-TRPC6 membrane potential dye fluorescence; active compounds read high; B-score at 10 µM; 310,000 tested, 0.13% active;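 active means B-score of the integrated fluorescence ratio above library mean plus 3 SD, and starting fluorescence ratio within library mean plus 5 SD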;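 further: higher score means more depolarization so channel activation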
TRPC6 inh: mouse TRPC6 channel inhibitors, primary screen, cell-based, HEK293, membrane potential dye. ACh-evoked depolarization; active compounds read low. B-score at 10 µM. 310,000 tested, 1.1% active. Short transient receptor potential channel 6 (Mus musculus), Q61143;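 active means B-score under library mean minus 3 SD, initial fluorescence not abnormally high, positive integrated signal ratio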;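 further: B-score derived from integrated fluorescence ratio over the kinetic read; more negative B-score means stronger inhibition of depolarization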
TRPC4 block: inhibitors of mouse TRPC4 channel, primary screen, Fluo4 calcium, HEK293 TRPC4beta/mu-opioid cells | Short transient receptor potential channel 4 (Mus musculus), Q9QUQ5 | DAMGO-evoked Fluo4 calcium flux; active compounds read low | B-score at 10 µM | 300,000 tested, 0.39% active;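 active means B-score over 3 SD under the library average, no early fluorescence shift, positive overall ratio signal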
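Assay system – HEK293 line stably carrying TRPC4beta and mu-opioid receptor · Doses – single dose · Detection – Fluo4 calcium-dye fluorescence, kinetic read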
TRPC4 spec 2: mouse TRPC4 off-target activity of TRPC6 inhibitors, second screen; shares compounds with TRPC6 inh; HEK293 TRPC4/MOR, membrane potential dye fluorescence; channel activated by saturating DAMGO dose; inhibition, % at 10 µM; 920 tested, 42% active; AID 2776;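 active means compounds whose fluorescence signal differed from control wells by over 3 SD, either direction, in both duplicate plates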
TRPC4 spec: mouse TRPC4 modulation by TRPC6 hits, confirmation, selectivity assay for TRPC6 inhibitor project, cell-based, HEK293 TRPC4/mu-opioid, membrane potential dye; shares compounds with TRPC6 inh; membrane potential fluorescence; activity change, negative = inhibition, % at 10 µM; 920 tested, 61% active;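 active means rise or fall in signal beyond 3 SD of buffer-only wells in both replicate plates, either sign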;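 further: integrated kinetic ratio of fluorescence range over baseline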
HEK293 MPD ctr 2-1: nonspecific membrane potential effects, parental HEK293, confirmation, counter-screen for TRPC6 inhibitor project, cell-based, second counter screen; parental HEK293 membrane potential dye fluorescence; maximal acetylcholine challenge after compound addition; AID 2779, 2010; shares compounds with TRPC6 inh; 920 tested, 31% active; signal change vs control, % at 10 µM;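 active means membrane potential signal moving either way by over 3 SD of the maximum-effect control, in both duplicate plates, meaning non-specific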
HEK293 MPD ctr-1: membrane potential modulation in parental HEK293, confirmation, counter-screen for TRPC6 inhibitor project, cell-based; shares compounds with TRPC6 inh; parental HEK293 membrane potential dye fluorescence; membrane potential signal change, % at 10 µM; 920 tested, 60% active;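 active means membrane potential signal shifting up or down by more than 3 SD of buffer-only wells, on both duplicate plates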
HEK293 MPD ctr-2: parental HEK293 membrane potential modulation, confirmation, counter-screen for TRPC6 modulator project, cell-based; shares compounds with TRPC6 inh; membrane potential signal change, % at 10 µM; 2,400 tested, 51% active; membrane potential dye fluorescence;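 active means membrane potential signal moves up or down beyond 5 SD from buffer-only wells, on both duplicate plates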
HEK293 MPD ctr 2-2: parental HEK293 nonspecific activity of TRPC6 modulators, second screen; inhibition, % at 10 µM; 2,400 tested, 14% active; shares compounds with TRPC6 inh; membrane potential dye fluorescence; after compound, maximal acetylcholine stimulation;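 active means membrane potential signal drops by more than 5 SD from the mean control signal, in both duplicate plates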;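 further: plate controls were acetylcholine ECmax control wells for no effect and buffer only wells for full effect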
TRPC4/MOR mod: TRPC4 modulation by TRPC6 hit compounds, confirmation, selectivity assay for TRPC6 modulator project, cell-based, HEK293 TRPC4/mu-opioid, membrane potential dye, mouse; shares compounds with TRPC6 inh; membrane potential fluorescence; percent change from control (negative = decrease, positive = increase), % at 10 µM; 2,400 tested, 69% active; AID 488927, 2010;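 active means membrane potential signal moved up or down beyond 5 SD of buffer control wells, in both duplicate plates, actives on both sides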;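 further: plate controls were assay buffer wells for no effect and DAMGO maximal-effect wells for full effect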
TRPC4/MOR inh 2: second check of whether TRPC6 modulators also affect mouse TRPC4; shares compounds with TRPC6 inh; HEK293 TRPC4/mu-opioid, membrane potential dye fluorescence; stimulated with maximal-effect DAMGO; inhibition, % at 10 µM; 2,400 tested, 55% active; AID 488928;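 active means drop in membrane potential signal beyond 5 SD of the control wells in both duplicate plates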;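 further: TRPC4 counter screen for TRPC6 hits run under conditions tuned for TRPC6 not TRPC4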
TRPC6 inh conf: mouse TRPC6 channel inhibitors, confirmation, HEK293 cells, membrane potential dye, duplicate; shares compounds with TRPC6 inh; ACh-evoked depolarization; inhibition, % at 10 µM; 3,300 tested, 43% active;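 active means fluorescence ratio falls more than 5 SD below the full-stimulation control mean, in both duplicate runs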;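 further: integrated fluorescence ratio of peak minus minimum over baseline after agonist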
TRPC6 act confirm: mouse TRPC6 channel activators, confirmation, HEK293 cells, membrane potential dye, duplicate; HEK293-TRPC6 membrane potential dye fluorescence, FDSS; 2,800 tested, 11% active; shares compounds with TRPC6 inh; activation, % at 10 µM; AID 488961, 2010;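 active means ratio signal rise beyond 5 SD above unstimulated control wells' mean, seen in both duplicate runs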;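 further: plate controls were buffer EC0 wells for no effect and acetylcholine ECmax response for full effect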
* marks the source's active call; other numbers are inactive results; i = inactive; x = not tested or not shown. This is a sample that favours compounds with a hit; in the whole collection about 2.3% have one here.

SMILES	TRPC4 potent	TRPC4 act	TRPC6 act	TRPC6 inh	TRPC4 block	TRPC4 spec 2	TRPC4 spec	HEK293 MPD ctr 2-1	HEK293 MPD ctr-1	HEK293 MPD ctr-2	HEK293 MPD ctr 2-2	TRPC4/MOR mod	TRPC4/MOR inh 2	TRPC6 inh conf	TRPC6 act confirm
CCc1ccc(NC(=O)C2CCCN(S(=O)(=O)c3cnc[nH]3)C2)cc1 (stereo unspecified)	i	i	i	-6.14*	i	x	x	x	x	i	i	i	i	i	i
Cc1cc(N2CCC(N(C)C3CCCC3)CC2)nc2cc(O)ccc12	i	i	i	-6.73*	i	x	x	x	x	-281.5%*	i	-54.0%*	47.0%*	43.0%*	i
CCCC(=O)NC(=S)Nc1ccccc1C(=O)OC	i	i	i	i	i	x	x	x	x	x	x	x	x	x	x
COc1ccc(CC(=O)N2CCN(S(=O)(=O)c3cccs3)CC2)cc1OC	i	i	i	i	i	x	x	x	x	x	x	x	x	x	x
O=C(N/N=C/c1c[nH]c2ccccc12)c1cc(Br)ccc1O	i	i	i	-6.33*	i	x	x	x	x	i	i	i	60.5%*	44.0%*	i
CS(=O)(=O)N(CC(=O)N1CCN(c2ccccc2)CC1)Cc1ccc(Cl)cc1	i	i	i	-5.63*	i	x	x	x	x	i	i	13.0%*	i	i	i
c1ccc(Cn2nnc3cnccc32)cc1	i	i	i	-8.12*	-5*	i	i	i	i	x	x	x	x	i	i
O=C(c1ccc(F)cc1)N1CCN(c2cc(N3CCCCC3)c(F)cc2[N+](=O)[O-])CC1	i	i	i	-10.1*	x	i	i	i	i	x	x	x	x	i	i
